Results reported in ChEMBL document CHEMBL1177802, “Novel semicarbazones based 2,5-disubstituted-1,3,4-oxadiazoles: one more step towards establishing four binding site pharmacophoric model hypothesis for anticonvulsant activity” (Bioorg Med Chem Lett, 2010).
Active and inactive are the calls of the source.

How the values were obtained:
Mus musculus [1] = test: Anticonvulsant activity against subcutaneous pentylenetetrazole-induced seizures in Swiss albino mouse at 300 mg/kg, ip after 4 hrs; format: functional, organism-based; design: dose 300 mg/kg
Summary of the method: (§1)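 Mice; subcutaneous pentylenetetrazole seizure screen after ip dosing at 30, 100 and 300 mg/kg, read 0.5 and 4.0 h post-dose. Scored as the lowest dose protecting at least half of the animals. Absence of activity is judged at the 300 mg/kg maximum.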

Rattus norvegicus [2] = test: Anticonvulsant activity against subcutaneous strychnine-induced seizures in Wistar rat at 300 mg/kg, ip after 0.5 hrs; format: functional, organism-based; design: dose 300 mg/kg
Summary of the method: (§2)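 Rats; subcutaneous strychnine-induced seizure model with compounds given intraperitoneally at 30, 100 and 300 mg/kg. Activity is checked at 0.5 h and 4.0 h and recorded as the minimal dose active in at least half of the animals. Absence of activity is judged at the 300 mg/kg maximum.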

Mus musculus [3] = test: Anticonvulsant activity against subcutaneous pentylenetetrazole-induced seizures in Swiss albino mouse at 300 mg/kg, ip after 0.5 hrs; format: functional, organism-based; design: dose 300 mg/kg; summary of the method: as §1
Rattus norvegicus [4] = test: Anticonvulsant activity against subcutaneous strychnine-induced seizures in Wistar rat at 300 mg/kg, ip after 4 hrs; format: functional, organism-based; design: dose 300 mg/kg; summary of the method: as §2
Mus musculus [5] = test: Anticonvulsant activity against maximal electroshock-induced seizures in Swiss albino mouse at 300 mg/kg, ip after 0.5 hrs; format: functional, organism-based; design: dose 300 mg/kg
Summary of the method: (§3)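 Mice; compounds given ip at 30, 100 and 300 mg/kg and tested in the maximal electroshock seizure model at 0.5 and 4.0 h after dosing. Read-out is the minimal dose giving protection in half or more of the animals. Absence of activity is judged at the 300 mg/kg maximum.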

Mus musculus [6] = test: Anticonvulsant activity against maximal electroshock-induced seizures in ip dosed Swiss albino mouse assessed as minimum effective dose after 4 hrs; format: functional; settings: read-out: MED; summary of the method: as §3
Mus musculus [7] = test: Neurotoxicity in Swiss albino mouse at 300 mg/kg, ip after 0.5 hrs; format: toxicity, organism-based; design: dose 300 mg/kg, route intraperitoneal; settings: in vivo
Summary of the method: (§4)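 Acute neurotoxicity by rotorod test in mice given 30, 100 and 300 mg/kg ip, assessed 0.5 and 4.0 h after dosing. Reported as the minimal dose producing the effect in half or more of the animals. Absence of activity is judged at the 300 mg/kg maximum.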

Mus musculus [8] = test: Neurotoxicity in Swiss albino mouse at 300 mg/kg, ip after 4 hrs; format: toxicity, organism-based; design: dose 300 mg/kg, route intraperitoneal; settings: in vivo; summary of the method: as §4
Mus musculus [9] = test: Neurotoxicity in ip dosed Swiss albino mouse assessed as minimum dose required to cause toxicity after 4 hrs; format: organism-based; settings: in vivo; summary of the method: as §4
Mus musculus [10] = test: Anticonvulsant activity against subcutaneous pentylenetetrazole-induced seizures in ip dosed Swiss albino mouse assessed as minimum effective dose after 4 hrs; format: functional; settings: read-out: MED; summary of the method: as §1
Mus musculus [11] = test: Anticonvulsant activity against maximal electroshock-induced seizures in Swiss albino mouse at 300 mg/kg, ip after 4 hrs; format: functional, organism-based; design: dose 300 mg/kg; summary of the method: as §3
Mus musculus [12] = test: Anticonvulsant activity against maximal electroshock-induced seizures in ip dosed Swiss albino mouse assessed as minimum effective dose after 0.5 hrs; format: functional; settings: read-out: MED; summary of the method: as §3
Rattus norvegicus [13] = test: Anticonvulsant activity against subcutaneous strychnine-induced seizures in ip dosed Wistar rat assessed as minimum effective dose after 4 hrs; format: functional; settings: read-out: MED; summary of the method: as §2
Rattus norvegicus [14] = test: Anticonvulsant activity against subcutaneous strychnine-induced seizures in ip dosed Wistar rat assessed as minimum effective dose after 0.5 hrs; format: functional; settings: read-out: MED
Summary of the method: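 Rats given 30, 100 or 300 mg/kg ip and challenged with subcutaneous strychnine. Protection was read at 0.5 and 4.0 h after dosing. The value is the minimal dose that gave activity in half or more of the animals; no activity at 300 mg/kg was the highest-dose cut-off.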

Mus musculus [15] = test: Anticonvulsant activity against subcutaneous pentylenetetrazole-induced seizures in ip dosed Swiss albino mouse assessed as minimum effective dose after 0.5 hrs; format: functional; settings: read-out: MED; summary of the method: as §1
Mus musculus [16] = test: Neurotoxicity in ip dosed Swiss albino mouse assessed as minimum dose required to cause toxicity after 0.5 hrs; format: organism-based; settings: in vivo; summary of the method: as §4

Structure (SMILES) | MED (Mus musculus [1]) | MED (Rattus norvegicus [2]) | MED (Mus musculus [3]) | MED (Rattus norvegicus [4]) | MED (Mus musculus [5]) | minimal effective dose (Mus musculus [6]) [mg/kg] | Activity (Mus musculus [7]) | Activity (Mus musculus [8]) | Activity (Mus musculus [9]) [mg/kg] | minimal effective dose (Mus musculus [10]) [mg/kg] | MED (Mus musculus [11]) | minimal effective dose (Mus musculus [12]) [mg/kg] | minimal effective dose (Rattus norvegicus [13]) [mg/kg] | minimal effective dose (Rattus norvegicus [14]) [mg/kg] | minimal effective dose (Mus musculus [15]) [mg/kg] | Activity (Mus musculus [16]) [mg/kg]
Cc1ccc(/C=N\NC(=O)Nc2nnc(COc3ccc4ccccc4c3)o2)cc1 | inactive | inactive | inactive | inactive | inactive | 300 | Non-toxic | Non-toxic |  |  |  |  |  |  |  | 
O=C(N/N=C\c1cccc(O)c1)Nc1nnc(COc2ccc3ccccc3c2)o1 |  | inactive | inactive | inactive | inactive | 300 | Non-toxic |  | 300 | 300 |  |  |  |  |  | 
O=C(N/N=C\c1ccc([N+](=O)[O-])cc1)Nc1nnc(COc2ccc3ccccc3c2)o1 | inactive | inactive | inactive |  |  |  | Non-toxic |  | 300 |  | inactive | 300 | 300 |  |  | 
O=C(N/N=C\c1ccccc1)Nc1nnc(COc2ccc3ccccc3c2)o1 | inactive | inactive | inactive | inactive | inactive | 300 | Non-toxic |  | 300 |  |  |  |  |  |  | 
CN(C)c1ccc(/C=N\NC(=O)Nc2nnc(COc3ccc4ccccc4c3)o2)cc1 | inactive | inactive | inactive | inactive |  | 300 | Non-toxic |  | 300 |  |  | 100 |  |  |  | 
CCCC(CCC)C(=O)[O-].[Na+] [VALPROATE SODIUM] | inactive |  |  | inactive |  |  | Non-toxic | Non-toxic |  |  | inactive | 300 |  | 300 | 300 | 
O=C(NN=C(c1ccccc1)c1ccccc1)Nc1nnc(COc2ccc3ccccc3c2)o1 | inactive | inactive | inactive | inactive | inactive | 300 |  | Non-toxic |  |  |  |  |  |  |  | 300
C/C(=N/NC(=O)Nc1nnc(COc2ccc3ccccc3c2)o1)c1ccc(O)cc1 | inactive | inactive | inactive | inactive |  | 300 | Non-toxic |  | 300 |  |  | 100 |  |  |  | 
C/C(=N/NC(=O)Nc1nnc(COc2ccc3ccccc3c2)o1)c1ccc(C)cc1 | inactive | inactive |  | inactive | inactive |  |  | Non-toxic |  |  | inactive |  |  |  | 300 | 300
COc1cc(/C=N\NC(=O)Nc2nnc(COc3ccc4ccccc4c3)o2)ccc1O | inactive | inactive | inactive |  | inactive |  |  | Non-toxic |  |  | inactive |  | 300 |  |  | 300
COc1ccc(/C(=N\NC(=O)Nc2nnc(COc3ccc4ccccc4c3)o2)c2ccccc2)cc1 | inactive | inactive | inactive | inactive | inactive | 300 | Non-toxic |  | 300 |  |  |  |  |  |  | 
C/C(=N/NC(=O)Nc1nnc(COc2ccc3ccccc3c2)o1)c1ccc(Cl)cc1 |  | inactive | inactive | inactive | inactive |  | Non-toxic | Non-toxic |  | 300 | inactive |  |  |  |  | 
C/C(=N/NC(=O)Nc1nnc(COc2ccc3ccccc3c2)o1)c1ccc(N)cc1 |  | inactive | inactive |  | inactive | 300 | Non-toxic | Non-toxic |  | 300 |  |  | 300 |  |  | 
O=C1NC(=O)C(c2ccccc2)(c2ccccc2)N1 [PHENYTOIN] | inactive | inactive | inactive |  |  | 30 |  |  | 100 |  |  | 30 | 100 |  |  | 100
COc1ccc(/C=N\NC(=O)Nc2nnc(COc3ccc4ccccc4c3)o2)cc1 |  | inactive | inactive | inactive | inactive |  | Non-toxic | Non-toxic |  | 300 | inactive |  |  |  |  | 
CCC1(C)CC(=O)NC1=O (centres undefined) [ETHOSUXIMIDE] |  |  |  | inactive | inactive |  | Non-toxic | Non-toxic |  | 300 | inactive |  |  | 300 | 100 | 
O=C(N/N=C\c1ccc(Cl)cc1)Nc1nnc(COc2ccc3ccccc3c2)o1 | inactive | inactive | inactive | inactive | inactive |  |  | Non-toxic |  |  | inactive |  |  |  |  | 300
NC(=O)N1c2ccccc2C=Cc2ccccc21 [CARBAMAZEPINE] |  | inactive |  | inactive |  | 100 |  |  | 300 | 300 |  | 30 |  |  | 100 | 100
